A word on the IC50: it is the concentration that inhibits the measured activity by half. As usually defined, the AUC is concentration integrated over time. One may read the AUC(0-t) as exposure summed from dosing to a finite time, without extrapolation to infinity.

Activity calls are given as the source filed them. The calls are words filed in the database; no cut-off is given here.

For series [1], the system named is Mast/stem cell growth factor receptor Kit (Homo sapiens), P10721 [K642E]. Nature of the series: Inhibition of KIT K642E mutant autophosphorylation (unknown origin) expressed in human GIST882 cells at < 3000 nM by ELISA. Format: cell-based. For orientation: In an ELISA, binding on a coated surface is turned into a signal by an enzyme label.
Chain of Mast/stem cell growth factor receptor Kit (Homo sapiens), P10721 [K642E] (P10721 whole entry K642E, the tested form may be a part): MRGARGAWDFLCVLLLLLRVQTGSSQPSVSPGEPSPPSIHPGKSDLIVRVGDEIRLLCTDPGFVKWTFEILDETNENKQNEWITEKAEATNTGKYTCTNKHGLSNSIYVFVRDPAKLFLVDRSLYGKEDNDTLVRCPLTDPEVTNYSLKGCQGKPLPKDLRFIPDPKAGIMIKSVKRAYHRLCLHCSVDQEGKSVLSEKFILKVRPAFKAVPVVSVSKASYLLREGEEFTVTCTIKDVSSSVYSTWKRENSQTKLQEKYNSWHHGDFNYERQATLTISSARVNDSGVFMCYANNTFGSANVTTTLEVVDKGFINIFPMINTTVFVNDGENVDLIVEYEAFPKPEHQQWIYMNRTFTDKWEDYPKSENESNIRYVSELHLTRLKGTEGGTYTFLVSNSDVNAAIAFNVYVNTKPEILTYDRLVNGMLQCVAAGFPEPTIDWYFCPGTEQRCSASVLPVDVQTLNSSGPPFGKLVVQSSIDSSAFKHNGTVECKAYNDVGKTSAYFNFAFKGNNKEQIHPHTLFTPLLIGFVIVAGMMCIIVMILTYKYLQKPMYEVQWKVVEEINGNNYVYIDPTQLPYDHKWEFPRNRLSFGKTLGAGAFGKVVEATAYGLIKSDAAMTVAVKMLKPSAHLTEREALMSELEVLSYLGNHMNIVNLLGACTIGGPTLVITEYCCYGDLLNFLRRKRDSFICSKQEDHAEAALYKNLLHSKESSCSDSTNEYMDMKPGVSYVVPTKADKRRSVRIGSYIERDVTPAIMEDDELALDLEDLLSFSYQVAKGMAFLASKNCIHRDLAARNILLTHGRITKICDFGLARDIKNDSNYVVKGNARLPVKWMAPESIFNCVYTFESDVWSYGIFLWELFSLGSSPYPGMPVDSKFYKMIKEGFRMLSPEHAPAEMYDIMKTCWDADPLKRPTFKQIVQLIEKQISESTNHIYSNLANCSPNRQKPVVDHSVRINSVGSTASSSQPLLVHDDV
The target of series [2] is Bcr/Abl fusion protein (Homo sapiens) (UniProt P00519+P11274). Nature of the series: Inhibition of human BCR-ABL1 autophosphorylation expressed in mouse BA/F3 cells at < 3000 nM by ELISA. In kind it is cell-based. To be noted: BaF3.
Chain of Bcr/Abl fusion protein (Homo sapiens) (P00519 whole entry, looked up, the tested form may be a part): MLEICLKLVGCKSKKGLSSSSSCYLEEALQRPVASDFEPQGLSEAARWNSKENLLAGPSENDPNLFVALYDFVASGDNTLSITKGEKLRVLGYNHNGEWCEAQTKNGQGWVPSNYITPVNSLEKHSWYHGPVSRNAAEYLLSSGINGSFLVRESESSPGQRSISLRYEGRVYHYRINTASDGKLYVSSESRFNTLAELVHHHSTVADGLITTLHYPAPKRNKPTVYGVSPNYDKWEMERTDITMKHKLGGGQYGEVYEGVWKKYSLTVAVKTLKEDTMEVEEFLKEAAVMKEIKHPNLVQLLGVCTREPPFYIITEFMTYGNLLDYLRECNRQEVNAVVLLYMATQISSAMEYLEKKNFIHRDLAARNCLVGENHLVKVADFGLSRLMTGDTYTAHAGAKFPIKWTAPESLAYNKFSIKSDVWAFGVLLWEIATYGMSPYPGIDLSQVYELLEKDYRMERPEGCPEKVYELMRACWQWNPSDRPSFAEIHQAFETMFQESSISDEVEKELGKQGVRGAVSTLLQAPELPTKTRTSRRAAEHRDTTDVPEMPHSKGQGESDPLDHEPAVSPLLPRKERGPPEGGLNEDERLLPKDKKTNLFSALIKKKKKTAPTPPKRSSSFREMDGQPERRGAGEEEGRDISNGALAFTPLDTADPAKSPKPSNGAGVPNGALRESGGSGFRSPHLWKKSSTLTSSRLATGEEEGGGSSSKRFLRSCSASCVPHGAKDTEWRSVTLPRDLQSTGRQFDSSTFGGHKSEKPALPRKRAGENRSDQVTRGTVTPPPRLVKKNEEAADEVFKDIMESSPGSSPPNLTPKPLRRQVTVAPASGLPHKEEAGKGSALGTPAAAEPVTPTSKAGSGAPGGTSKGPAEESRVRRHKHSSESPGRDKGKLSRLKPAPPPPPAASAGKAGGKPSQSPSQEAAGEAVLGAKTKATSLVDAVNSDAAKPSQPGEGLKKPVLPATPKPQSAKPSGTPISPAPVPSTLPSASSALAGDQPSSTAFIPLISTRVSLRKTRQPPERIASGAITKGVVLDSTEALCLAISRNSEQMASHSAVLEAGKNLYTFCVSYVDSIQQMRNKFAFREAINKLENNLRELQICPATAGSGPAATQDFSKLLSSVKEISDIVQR
Chain of Bcr/Abl fusion protein (Homo sapiens) (P11274 whole entry, looked up, the tested form may be a part): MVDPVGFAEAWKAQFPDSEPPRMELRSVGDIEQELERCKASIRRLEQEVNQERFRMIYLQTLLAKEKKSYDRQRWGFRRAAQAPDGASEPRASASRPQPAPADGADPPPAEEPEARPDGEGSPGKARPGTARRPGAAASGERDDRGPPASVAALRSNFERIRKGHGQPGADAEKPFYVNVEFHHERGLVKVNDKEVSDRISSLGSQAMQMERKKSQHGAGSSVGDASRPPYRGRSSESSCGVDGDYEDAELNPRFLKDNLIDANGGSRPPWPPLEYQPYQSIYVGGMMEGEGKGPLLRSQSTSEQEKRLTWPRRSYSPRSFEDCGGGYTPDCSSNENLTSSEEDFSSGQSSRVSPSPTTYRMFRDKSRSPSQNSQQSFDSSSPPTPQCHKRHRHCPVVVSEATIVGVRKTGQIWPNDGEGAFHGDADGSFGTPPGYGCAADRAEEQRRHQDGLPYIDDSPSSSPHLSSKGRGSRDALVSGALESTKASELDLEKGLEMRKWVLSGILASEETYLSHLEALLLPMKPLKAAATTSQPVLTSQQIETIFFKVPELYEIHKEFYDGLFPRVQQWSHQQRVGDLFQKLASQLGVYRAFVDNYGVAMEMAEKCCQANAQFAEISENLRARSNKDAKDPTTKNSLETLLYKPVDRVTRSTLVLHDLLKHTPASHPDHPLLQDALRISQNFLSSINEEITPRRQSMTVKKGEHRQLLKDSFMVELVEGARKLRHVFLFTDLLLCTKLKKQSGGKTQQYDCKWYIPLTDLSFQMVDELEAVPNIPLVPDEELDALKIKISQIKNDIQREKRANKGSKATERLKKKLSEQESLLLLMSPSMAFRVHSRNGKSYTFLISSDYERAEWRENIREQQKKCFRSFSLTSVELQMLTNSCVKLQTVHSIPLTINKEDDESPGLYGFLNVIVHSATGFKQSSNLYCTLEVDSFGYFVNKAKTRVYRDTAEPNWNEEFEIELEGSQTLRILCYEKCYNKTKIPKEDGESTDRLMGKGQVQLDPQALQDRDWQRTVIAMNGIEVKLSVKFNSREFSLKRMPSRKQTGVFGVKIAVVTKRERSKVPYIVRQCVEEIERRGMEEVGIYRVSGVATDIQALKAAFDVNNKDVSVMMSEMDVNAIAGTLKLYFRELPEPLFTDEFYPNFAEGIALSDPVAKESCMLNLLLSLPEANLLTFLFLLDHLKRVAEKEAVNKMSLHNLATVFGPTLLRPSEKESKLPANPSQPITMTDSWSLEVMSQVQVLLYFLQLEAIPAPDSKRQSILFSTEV
In series [3] the target is T1, Bcr/Abl fusion protein (Homo sapiens, UniProt P00519). As to the kind of experiment: Inhibition of human BCR-ABL1 (unknown origin) expressed in mouse 32D cells. Format: cell-based.
T1 sequence (P00519 whole entry, the tested form may be a part): as the sequence (P00519 whole entry, looked up, the tested form may be a part) above
T1 sequence (P11274 whole entry, further chain, the tested form may be a part): as the sequence (P11274 whole entry, looked up, the tested form may be a part) above
In series [4] the target is T1, Bcr/Abl fusion protein. Nature of the series: Inhibition of human BCR-ABL1 autophosphorylation expressed in mouse BA/F3 cells by ELISA. Format: cell-based, BaF3.
For series [5], the target named is T1, Bcr/Abl fusion protein. Nature of the series: Inhibition of human BCR-ABL1 expressed in mouse BA/F3 cells assessed as cell growth inhibition by ATP-depletion assay. In kind it is cell-based, BaF3.
Series [6] has as its target Mast/stem cell growth factor receptor Kit (Homo sapiens, UniProt P10721, K642E). Nature of the series: Inhibition of KIT K642E mutant autophosphorylation (unknown origin) expressed in human GIST882 cells by ELISA. In kind it is cell-based.
The next series has as its system Rattus norvegicus. Nature of the series: AUC (0 to 48 hrs) in Sprague-Dawley rat assessed as N-[4-Methyl-3-[[4-(3-pyridinyl)-2-pyrimidinyl]amino]-phenyl]-4-(1-piperazinylmethyl)benzamide at 1 mg/kg, iv administered as bolus dose. Format: ADME, organism-based, Plasma. Further details: time < 48 hr, dose 1 mg/kg, route intravenous. The conditions noted are these: in vivo. In outline: (§1)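 Single IV bolus into femoral vein, 1 mg/kg in 0.5 mL/kg vehicle (30% NMP, 70% PEG200). Serial blood samples taken from femoral artery for up to 48 h, stored at −20 °C. Proteins precipitated with CH3CN containing internal standard, then LC/MS/MS with ESI; LLOQ 0.4 ng mL. Parameters from non-compartmental analysis.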

The nature of series [7]: AUC (0 to 48 hrs) in Sprague-Dawley rat at 1 mg/kg, iv administered as bolus dose. Format: ADME, organism-based. Further details: time < 48 hr, dose 1 mg/kg, route intravenous. To be noted: plasma. The method in brief:
as §1

The test system of series [8] is Liver microsomes. As to the kind of experiment: Metabolic stability in human liver microsomes assessed as compound remaining by capillary-HPLC/MS analysis. Format: ADME, Microsome. In outline: (§2)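 Parent compound added from 2 mM DMSO stock to liver microsomes (20 mg protein/mL) in 100 mM phosphate buffer pH 7.4 with alamethicin and UDPGA. Pre-incubated 3 min at 37 °C, started with NADPH-regenerating system, run up to 60 min at 37 °C. Stopped with ice-cold CH3CN, centrifuged, diluted, analysed by capillary-HPLC/MS; peak areas not corrected for response factors.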
In general terms: Liver microsomes are a subcellular fraction often used to study metabolism.

Series [9] concerns Liver microsomes. As to the kind of experiment: Metabolic stability in rat liver microsomes assessed as compound remaining by capillary-HPLC/MS analysis. Format: ADME, Microsome. In outline:
as §2

A short description of a further series: in vivo. To be noted: Sprague-Dawley, rat, plasma, iv, 1 mg/kg.

Chain of Mast/stem cell growth factor receptor Kit (P10721 26-976 K642E limits assumed): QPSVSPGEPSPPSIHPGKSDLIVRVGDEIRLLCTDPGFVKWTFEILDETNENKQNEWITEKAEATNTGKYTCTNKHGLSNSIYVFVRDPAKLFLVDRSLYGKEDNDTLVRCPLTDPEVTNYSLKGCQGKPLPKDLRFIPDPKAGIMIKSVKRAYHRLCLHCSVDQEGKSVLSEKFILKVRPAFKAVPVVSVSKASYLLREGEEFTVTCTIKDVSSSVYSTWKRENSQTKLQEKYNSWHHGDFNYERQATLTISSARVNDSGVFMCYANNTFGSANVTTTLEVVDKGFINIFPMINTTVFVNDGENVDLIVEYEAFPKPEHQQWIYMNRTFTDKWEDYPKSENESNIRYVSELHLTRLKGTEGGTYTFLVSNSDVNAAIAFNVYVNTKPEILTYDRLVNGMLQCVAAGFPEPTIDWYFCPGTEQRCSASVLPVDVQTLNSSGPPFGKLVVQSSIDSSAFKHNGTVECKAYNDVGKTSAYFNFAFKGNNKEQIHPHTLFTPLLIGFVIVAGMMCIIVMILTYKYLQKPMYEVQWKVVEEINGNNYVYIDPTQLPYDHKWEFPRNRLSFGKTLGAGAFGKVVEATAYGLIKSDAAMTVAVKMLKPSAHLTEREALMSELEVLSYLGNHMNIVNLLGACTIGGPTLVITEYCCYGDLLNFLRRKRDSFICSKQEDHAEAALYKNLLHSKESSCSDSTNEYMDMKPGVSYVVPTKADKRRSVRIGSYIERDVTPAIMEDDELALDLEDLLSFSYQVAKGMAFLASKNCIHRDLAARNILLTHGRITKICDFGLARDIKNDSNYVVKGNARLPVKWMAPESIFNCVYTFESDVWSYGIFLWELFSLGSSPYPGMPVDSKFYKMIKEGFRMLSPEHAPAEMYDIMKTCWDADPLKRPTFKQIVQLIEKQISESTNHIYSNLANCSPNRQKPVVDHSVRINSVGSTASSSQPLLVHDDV

Regarding `Cc1ccc(NC(=O)c2ccc(CN3CCN(C)C(=O)C3)cc2)cc1Nc1nccc(-c2cccnc2)n1`, the inhibition entry in series [1] and in series [2] was “inactive” in each case.

Take `Cc1ccc(NC(=O)c2ccc(CN3CCNCC3)cc2)cc1Nc1nccc(-c2cccnc2)n1`: the IC50 at Bcr/Abl fusion protein [3] is 512 nM; against Bcr/Abl fusion protein [4], 2230 nM; at Bcr/Abl fusion protein [5], 1560 nM; in series [6], 342 nM.

On to `CC(=O)N1CCN(Cc2ccc(C(=O)Nc3ccc(C)c(Nc4nccc(-c5cccnc5)n4)c3)cc2)CC1`, for which the inhibition result in series [1] and in series [2] was “inactive” each time.

`Cc1ccc(NC(=O)c2ccc(CN3CCN(C)CC3)cc2)cc1Nc1nccc(-c2cccnc2)n1` [IMATINIB]: the area under the curve (AUC) in the series on Rattus norvegicus stood at 0.0339 µM·h; in the series “in vivo”, 1.97 µM·h. Also, the exposure AUC(0-t) at 48 h in series [7] worked out at 1.42 µM·h. The Stability is listed as 67.3% with Liver microsomes [8] and 77.2% with Liver microsomes [9].

As to `[2H]C([2H])([2H])N1CCN(Cc2ccc(C(=O)Nc3ccc(C)c(Nc4nccc(-c5cccnc5)n4)c3)cc2)CC1`, the results for the AUC in the series on Rattus norvegicus and in the series “in vivo” were 0.011 µM·h and 1.85 µM·h, respectively. In [7], this compound came in with an exposure AUC(0-t) at 48 h of 1.15 µM·h. Further, the figures for the Stability with Liver microsomes [8] and in the series with Liver microsomes [9] were 81.9% and 80.9%, respectively.

For `Cc1ccc(NC(=O)c2ccc(CN3CCN(C=O)CC3)cc2)cc1Nc1nccc(-c2cccnc2)n1`, the inhibition entry in series [1] and in [2] was “inactive” throughout.

The record behind these values is ChEMBL document CHEMBL2384911 (Bioorg Med Chem, 2013).
